In data set [1] the test system is C57Bl/6J male mice on high fat diet. Briefly: Metabolic testing in Diet Induced Obese. Particulars: DIO mice, 12 mg/kg i.p. daily; for fasting insulin / insulin resistance index (HOMA-IR): vs vehicle.
For data set [2] the following is noted: CD-1 mice; value for 686 in brain.
Data set [3] relates to Sprague-Dawley rats. As to conditions: for Bederson’s neurological score: rat, intracerebroventricular 15 min prior to 60 min MCAo, vs vehicle.
Data set [4] has as its system UPRE-NLuc reporter in SH-SY5Y cells. Briefly: UPRE luciferase reporter assay. The data set is classed as cell-based, human. Particulars: compound pre-treatment, then 100 nM thapsigargin.
The test system of data set [5] is SH-SY5Y-GLuc-SERCaMP cells. Nature of the data set: Oxygen-glucose deprivation. Particulars: 16 h hypoxia plus 24 h normoxia; for cell attachment and viability after OGD: drugs added at beginning of OGD. The data set is classed as cell-based, human.
Data set [6] deals with primary human skeletal muscle cells. Briefly: Human skeletal muscle exodosis assay. The data set is classed as cell-based. Particulars: 30-minute pre-treatment; 100 nM thapsigargin, 8 h. Put shortly: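 Primary human myoblasts are grown in DMEM (4.5 g/L glucose) at 37°C and 5.5% CO2. They are plated at 7.3×10^3 cells/well on 3 mg/ml Matrigel-coated 96-well plates. Medium is sampled 4–8 h after thapsigargin. Secreted GLuc-SERCaMP is read as luminescence 8 h after 100 nM thapsigargin, after injecting 8 μM coelenterazine into 5 μl medium. n=11–12 wells per concentration.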

Data set [7] has as its system SH-SY5Y-GLuc-SERCaMP cells. Nature of the data set: SERCaMP assay, acute treatment paradigm. It is filed as cell-based, human. As to conditions: 30 μM compound; 200 nM thapsigargin; measured 8 h after thapsigargin.
Data set [8] relates to INS-1 832/13 pTetR TO shWfs1 cells. Briefly: Wolfram caspase 3/7 assay. It is filed as cell-based, rat. As to conditions: compounds and doxycycline for 48 h.
In data set [9] the test system is ER calcium store in SH-SY5Y cells. Briefly: GCaMPer ER calcium assay. The data set is classed as cell-based, human. As to conditions: 16 hour pre-treatment; 50 nM thapsigargin, 30 min.
Data set [10] relates to BiP, ERdj4, and ASNS mRNA in SH-SY5Y cells. Briefly: ER stress response transcriptional analysis. As to conditions: 30 μM compounds 16 h prior to 4 h 100 nM thapsigargin. It is filed as cell-based, human. Put shortly: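 SH-SY5Y cells were plated at 2.5×10^5 cells/500 μl in 24-well plates. Test compound (30 μM) was given 16 h before a 4 h exposure to 100 nM thapsigargin. Total RNA was isolated with on-column DNA digestion, and 0.5 μg was reverse-transcribed with cDNA diluted 1:20. BiP reports the ATF6 arm. Data are 2^-ddCq (n=6) versus thapsigargin only, by one-way ANOVA with Dunnett's test.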

Data set [11] has as its system SH-SY5Y human neuroblastoma cells stably expressing GLuc-SERCaMP. Nature of the data set: GLuc-SERCaMP assay. As to conditions: 4 h, read-out: EC50, GLuc-SERCaMP secretion in response to thapsigargin. It is filed as cell-based.
The subject of data set [12] is SH-SY5Y cells stably expressing a constitutively secreted GLuc (SH-SY5Y-GLuc). Nature of the data set: SH-SY5Y-GLuc counterscreen. It is filed as cell-based, human. As to conditions: 19 h treatment. The method, boiled down: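 The counterscreen used SH-SY5Y cells expressing untagged, constitutively secreted Gaussia luciferase in 1536-well plates. Cells were exposed to test compound for 19 h, and GLuc was read from the medium. The ER-to-Golgi transport blocker brefeldin A (19 h) was titrated on each of eight plates as a control (n=2 per concentration).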
For orientation: A counterscreen serves to expose hits that act by an unwanted route or on another target.

The subject of data set [13] is SH-SY5Y cells. Nature of the data set: Endogenous SERCaMPs. It is filed as cell-based, human. Particulars: 20 μM. Put shortly:
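SH-SY5Y cells were seeded at 5×10^4 cells/well in 96-well plates and given 16 h hypoxia plus 24 h normoxia with test compound (20 μM). At reperfusion, medium was fully exchanged to phenol red-free, serum-free esterase buffer (NaCl, KCl, MgCl2, CaCl2, glucose, 20 mM HEPES), collected 8 h later, and mixed 1:1 with 100 μM fluorescein […] substrate ([…]). Fluorescence (ex 465/em 528) was read after 1 h. n=24 wells; two-way ANOVA.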

Data set [14] concerns BiP/GRP78 protein levels in SH-SY5Y-SERCaMP cells. Briefly: BiP immunoblot. It is filed as cell-based, human. As to conditions: 30 μM compounds 16 h prior to 4 h 100 nM thapsigargin. (In western blotting, separated proteins are transferred to a membrane and probed.)
The test system of data set [15] is SH-SY5Y cells transfected with GLuc-ERS constructs. Nature of the data set: GLuc-ERS. The data set is classed as cell-based, human. Particulars: 20 μM. The method, boiled down:
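SH-SY5Y cells are reverse-transfected with GLuc-ERS reporter constructs: 5 × 10^4 cells are plated onto the transfection complexes in antibiotic-free medium and grown 48 h. OGD is 16 h hypoxia plus 24 h normoxia, with the test compound added at the start of OGD. GLuc is assayed in medium and lysates with coelenterazine. The secretion index is extracellular/intracellular GLuc. n=9–15 wells.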

[16] abbreviates: 16 h hypoxia plus 24 h normoxia.

Where only a bound is given, the exact number is not on record here.

Take `CC(C)C[C@H]1C(=O)N2CCC[C@H]2[C@]2(O)O[C@](NC(=O)[C@@H]3C=C4c5cccc6c5c(c(Br)n6C(=O)NC5CC5)C[C@H]4N(C)C3)(C(C)C)C(=O)N12.Cl` [analog 688, (6aR,9R)-5-bromo-N4-cyclopropyl-N9-((2R,5S,10aS,10bS)-10b-hydroxy-5-isobutyl-2-isopropyl-3,6-dioxooctahydro-8H-oxazolo[3,2-a]pyrrolo[2,1-c]pyrazin-2-yl)-7-methyl-6a,7,8,9-tetrahydroindolo[4,3-fg]quinoline-4,9(6H)-dicarboxamide, HCl]: in [1], the “change in body weight following the first week of injections” value is on record as “did not show”; the “cumulative caloric intake and energy expenditure during the three weeks of treatment” value is recorded as “did not show”; the “fasting glucose levels at 4 hours” value is recorded as “reduced fasting glucose levels”; the “food intake at the end of the second and third week of injections” value is listed as “did not show”. In data set [1], the fasting insulin entry is given as “reduced” and the “insulin resistance index (HOMA-IR)” value is “reduced”. The “metabolic conversion to the parent bromocriptine molecule” value in data set [2] is “no detectable conversion”. The “Bederson’s neurological score” value in data set [3] was “significant reduction”.

Regarding `O=C1CN(/N=C/c2ccc(-c3ccc([N+](=O)[O-])cc3)o2)C(O)=N1` [dantrolene], the UPRE-NLuc activation result in data set [4] was “inactive”. For the same compound, in [5], the “GLuc-SERCaMP secretion after OGD” value was “decreased GLuc-SERCaMP secretion”; the “cell attachment and viability after OGD” value was “improved cell attachment and viability”. The “GLuc-SERCaMP release in primary human skeletal muscle cells” value (“GLuc-SERCaMP release” below) in data set [6] is “partially attenuated GLuc-SERCaMP release”. In data set [7], the “SERCaMP release, compound added 30 min pre- to 2 hours post-thapsigargin” value (from here on “SERCaMP release … to 2 hours post-thapsigargin”) was “inhibited SERCaMP release” and the “SERCaMP release, compound added 4 hours post-thapsigargin” value was “inactive”.

As for `COc1ccc([C@@H]2Sc3ccccc3N(CCN(C)C)C(=O)[C@@H]2OC(C)=O)cc1` [diltiazem], the UPRE-NLuc activation entry in data set [4] was “inactive”. Moreover, in data set [5], the “GLuc-SERCaMP secretion after OGD” value is given as “decreased GLuc-SERCaMP secretion”; the “cell attachment and viability after OGD” value is “improved cell attachment and viability”. The “GLuc-SERCaMP release” value in [6] is “partially attenuated GLuc-SERCaMP release”. Also, the “caspase 3/7 activation associated with Wfs1 knockdown” value (“caspase 3/7 activation associated” for short) in [8] is “reduced caspase 3/7 activation”. For the same compound, in data set [7], the “SERCaMP release … to 2 hours post-thapsigargin” value is listed as “inhibited SERCaMP release” and the “SERCaMP release, compound added 4 hours post-thapsigargin” value is “inactive”. In data set [9], the “effect on ER calcium (GCaMPer fluorescence)” value (from here on “effect on ER calcium”) is listed as “no effect”.

For the compound `COc1ccc(CCN(C)CCCC(C#N)(c2ccc(OC)c(OC)c2)C(C)C)cc1OC` (stereo not drawn) [verapamil], in data set [4], the UPRE-NLuc activation entry is “diminished UPRE-NLuc activation”. In [6], the “GLuc-SERCaMP release” value is reported as “partially attenuated GLuc-SERCaMP release”. Further, the “caspase 3/7 activation associated” value in data set [8] was “reduced caspase 3/7 activation”. In data set [7], the “SERCaMP release … to 2 hours post-thapsigargin” value is “inhibited SERCaMP release” and the “SERCaMP release, compound added 4 hours post-thapsigargin” value is “inactive”. The “BiP mRNA levels” value in data set [10] is “reduced expression of BiP”.

On to `C/C=C(/C)C(=O)O[C@H]1C(C)=C2[C@H]([C@@H]1OC(=O)CCCCCCC)[C@@](C)(OC(C)=O)C[C@H](OC(=O)CCC)[C@@]1(O)[C@H]2OC(=O)[C@@]1(C)O` [Thapsigargin], for which the 50% effective concentration (EC50) (commonly the concentration needed to bring the measured effect to its halfway point) in data set [11] turned out to be 112 nM.

With `CC(C)C[C@H]1C(=O)N2CCC[C@H]2[C@]2(O)O[C@](NC(=O)[C@@H]3C=C4c5cccc6c5c(c(Br)n6C(=O)C5CC5)C[C@H]4N(C)C3)(C(C)C)C(=O)N12.Cl` [analog 686, (6aR,9R)-5-bromo-4-(cyclopropanecarbonyl)-N-((2R,5S,10aS,10bS)-10b-hydroxy-5-isobutyl-2-isopropyl-3,6-dioxooctahydro-8H-oxazolo[3,2-a]pyrrolo[2,1-c]pyrazin-2-yl)-7-methyl-4,6,6a,7,8,9-hexahydroindolo[4,3-fg]quinoline-9-carboxamide, HCl], the “metabolic conversion to the parent bromocriptine molecule” value in data set [2] was less than 1%. Further, the “reduction of infarction volume compared with bromocriptine” value in data set [3] (rat MCAO) is on record as “more effective than bromocriptine”. The “Bederson’s neurological score” value in data set [3] is on record as “significant reduction”.

Consider `C[C@@H]1C[C@@H]([C@H](O)CC2CC(=O)NC(=O)C2)C(=O)[C@@H](C)C1` [cycloheximide], for which the “activity in the SH-SY5Y-GLuc counterscreen” value in data set [12] is “inhibitory activity”.

In the case of `CC(C)C[C@H]1C(=O)N2CCC[C@H]2[C@]2(O)O[C@](NC(=O)[C@@H]3C=C4c5cccc6[nH]c(Br)c(c56)C[C@H]4N(C)C3)(C(C)C)C(=O)N12` [bromocriptine], in data set [1], the “change in body weight following the first week of injections” value was “significant decrease in body weight”; the “cumulative caloric intake and energy expenditure during the three weeks of treatment” value is “significantly higher”; the “fasting glucose levels at 4 hours” value was “reduced fasting glucose levels”; the “food intake at the end of the second and third week of injections” value is listed as “elevated”. Also, in [1], the “glucose excursion AUC in glucose tolerance tests” value was “reduced the glucose excursion AUC”, the fasting insulin entry is reported as “reduced” and the “insulin resistance index (HOMA-IR)” value is on record as “reduced”. For the same compound, in data set [4], the UPRE-NLuc activation entry is “diminished UPRE-NLuc activation”. For the same compound, in [5], the “GLuc-SERCaMP secretion after OGD” value is recorded as “decreased GLuc-SERCaMP secretion”; the “cell attachment and viability after OGD” value was “improved cell attachment and viability”. The “GLuc-SERCaMP release” value in data set [6] is recorded as “partially attenuated GLuc-SERCaMP release”. For the same compound, the “caspase 3/7 activation associated” value in data set [8] is “reduced caspase 3/7 activation”. For the same compound, the “thapsigargin-induced secretion of PDI, MANF, and carboxylesterases” value in data set [13] (0.5 h before or 1 h following 200 nM thapsigargin) was “reduced thapsigargin-induced secretion of all three proteins”. Also, the “OGD-induced release of carboxylesterases” value in data set [13] (setting [16]) was “decreased”. Moreover, in data set [7], the “SERCaMP release … to 2 hours post-thapsigargin” value is “inhibited SERCaMP release” and the “SERCaMP release, compound added 4 hours post-thapsigargin” value is “inactive”. Besides, the “BiP mRNA levels” value in data set [10] was “reduced expression of BiP”. For the same compound, the BiP/GRP78 protein levels entry in data set [14] is on record as “reduced thapsigargin-induced accumulation”. Besides, the “Bederson’s neurological score” value in data set [3] is given as “significant reduction”. For the same compound, in [15] (30 min pre-treatment, 200nM thapsigargin 8 h), the “thapsigargin-induced release of GLuc-ERS reporter proteins” value is reported as “broadly inhibited thapsigargin-induced release of the reporter proteins”. Also, the “OGD-induced release of GLuc-ERS reporter proteins” value in data set [15] (setting [16]) was “broadly reduced the OGD-induced release of the reporter proteins”. Besides, in data set [9], the “effect on ER calcium” value is reported as “stabilizing effect on ER calcium”.

Turning to `COc1ccc2c(c1)[C@]13CCCC[C@@H]1[C@H](C2)N(C)CC3` [dextromethorphan], the UPRE-NLuc activation entry in [4] is given as “diminished UPRE-NLuc activation”. Further, the “GLuc-SERCaMP release” value in data set [6] was “partially attenuated GLuc-SERCaMP release”. In addition, in data set [7], the “SERCaMP release … to 2 hours post-thapsigargin” value is listed as “inhibited SERCaMP release” and the “SERCaMP release, compound added 4 hours post-thapsigargin” value was “inactive”. For the same compound, the “effect on ER calcium” value in data set [9] was “no effect”.

For the origin of these results see paper PMC8545458 (Cell reports, 2021).
